Source: PubChem BioAssay (several laboratories)
VIM-2 inhibitor: blocks Pseudomonas aeruginosa VIM-2 metallo-beta-lactamase; purified VIM-2, nitrocefin hydrolysis, epi-absorbance fluorescence; inhibition, % at 5.6 µM; 290,000 compounds, 0.89% hits; AID 1527;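 active = inhibition above the mean of all tested compounds plus 3 SD, cutoff set per screening run, cut at about 7.5% in these data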;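 also: red hydrolysis product quenches plate fluorescence so inhibitors raise well fluorescence; 0% = enzyme with DMSO and 100% = DMSO without enzyme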
CRFBP-R2 block: antagonists of CRF-binding protein/CRF-R2 receptor complex | HEK293 CRF-R2/CRF-BP, CRF-induced calcium fluorescence | inhibition, % at 11.8 µM | 350,000 compounds, 0.59% hits | AID 588475;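 active = inhibition of the ligand-induced calcium signal above about 50% at the single tested concentration, limit read from the data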
IMP-1 inhibitor: inhibitors of Pseudomonas aeruginosa IMP-1 metallo-beta-lactamase | 290,000 compounds, 0.45% hits | purified IMP-1, nitrocefin hydrolysis, epi-absorbance fluorescence | inhibition, % at 5.6 µM;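 active = inhibition above the mean plus 3 SD of all compounds in the same screening run, cut at about 4.5% in these data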;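 also: 0% = IMP-1 with DMSO and 100% = DMSO wells lacking enzyme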
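Test system: recombinant IMP-1 enzyme, purified / Medium: HEPES buffer pH 7.1 with ZnSO4 and Brij 35 / Doses: single dose, 5.6 µM / Times: 25 °C, 15 min preincubation, 25 min reaction / Detection: Epi-absorbance via hydrolysed-nitrocefin quenching of white-plate fluorescence, 480/530 nm, EDTA stop / Evaluation: percent inhibition from optical density relative to buffer-blank wells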
TRPN1 ag: activates the zebrafish TRPN1 channel; HEK293 zebrafish TRPN1-YFP, Fluo-8 calcium fluorescence; 100% = response to 87 µM carbachol; activation, % at 3 µM; 220,000 compounds, 0.18% hits; AID 1424;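 active = activation above its plate's cutoff, the mean activation of test wells on that plate plus 3 SD, cut at about 19% in these data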;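 also: 0% = DMSO alone and 100% = 87 µM carbachol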
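Material: zebrafish TRPN1-YFP in HEK293 cells. Doses: one dose of 3 µM, 0.3% DMSO. Incubation: dye 1 h 37 °C plus 30 min RT. Measured by: intracellular calcium fluorescence with Fluo-8.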
TRPML3 ag: agonists of human TRPML3 channel. HEK293 TRPML3-YFP, Fluo-8 calcium fluorescence; 100% = the carbachol control signal. activation, % at 3 µM. 220,000 compounds, 0.29% hits. AID 1448;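 active = activation above its plate's cutoff, the mean activation of the plate's test wells plus 3 SD, cut at about 12% in these data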;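 also: 0% = DMSO only wells and 100% = carbachol wells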
Target sequence (Q8TDD5 whole entry, looked up): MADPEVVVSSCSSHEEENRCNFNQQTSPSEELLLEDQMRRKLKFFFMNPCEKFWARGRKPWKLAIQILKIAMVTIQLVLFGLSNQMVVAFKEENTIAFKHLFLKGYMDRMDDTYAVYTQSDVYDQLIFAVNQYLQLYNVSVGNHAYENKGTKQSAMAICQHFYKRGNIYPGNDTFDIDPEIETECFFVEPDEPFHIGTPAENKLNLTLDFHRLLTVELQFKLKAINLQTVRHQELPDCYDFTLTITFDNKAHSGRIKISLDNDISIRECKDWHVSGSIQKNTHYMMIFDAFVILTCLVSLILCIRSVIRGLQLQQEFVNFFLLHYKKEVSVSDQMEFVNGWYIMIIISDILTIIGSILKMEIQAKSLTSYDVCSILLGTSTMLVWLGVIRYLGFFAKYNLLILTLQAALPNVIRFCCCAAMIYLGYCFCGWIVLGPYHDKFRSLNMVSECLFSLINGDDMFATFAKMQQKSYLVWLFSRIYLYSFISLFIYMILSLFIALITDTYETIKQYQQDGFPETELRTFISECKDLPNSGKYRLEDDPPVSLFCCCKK
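system = HEK293 cells stably carrying human TRPML3-YFP | doses = one concentration, 3 µM nominal, 0.3% DMSO | timing = dye loading 1 h 37 °C then 30 min ambient, 125 s read | detection = Fluo-8 calcium dye fluorescence, ex 470-495, em 515-575 nm | benchmarks = high control carbachol 87 µM, low control DMSO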
CRFR2-BP ag: agonists of human CRF-binding protein/CRF-R2 receptor complex; HEK293 CRF-R2/CRF-BP, calcium dye fluorescence (FLIPR); percent of saturating CRF peptide response; activation, % at 13.2 µM; 350,000 compounds, 0.46% hits;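 active = activation of at least 50%, plus an integration ratio under a set limit after plate pattern correction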;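 also: plate controls were neutral control wells without compound for no effect and CRF at EC100 for full effect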
* = called active by the depositor. Compounds with a hit are over-represented: about 2.1% of the library has one in this group of screens.

How did CC(Oc1cc2oc(=O)c3c(c2cc1Cl)CCCC3)C(=O)NCc1cccnc1 (stereo not drawn) do in these assays?
VIM-2 inhibitor: 7; CRFBP-R2 block: -15; IMP-1 inhibitor: -1; CRFR2-BP ag: -1

How did Cc1c(OCC(=O)N[C@@H](Cc2ccccc2)C(=O)O)ccc2c3c(c(=O)oc12)CCC3 do in these assays?
VIM-2 inhibitor: 12*; CRFBP-R2 block: -5; IMP-1 inhibitor: 1; CRFR2-BP ag: 0

What do the screens show for `N#C/C(=N\Nc1cccc(C(F)(F)F)c1)C(=O)c1ccsc1`?
VIM-2 inhibitor: 0; CRFBP-R2 block: 44; IMP-1 inhibitor: -4; TRPN1 ag: 24*; TRPML3 ag: 14*; CRFR2-BP ag: 35

What do the screens show for `COC(=O)CC1SC(=O)NC1=Nc1ccc(OC)cc1` (stereo not drawn)?
VIM-2 inhibitor: -6; CRFBP-R2 block: 73*; IMP-1 inhibitor: -5; TRPN1 ag: 2; TRPML3 ag: 1; CRFR2-BP ag: -8

Results for CCCCCC(=O)NNC(=O)c1ccc(F)cc1 ?
VIM-2 inhibitor: -1; CRFBP-R2 block: 53*; IMP-1 inhibitor: -1; TRPN1 ag: 0; TRPML3 ag: 0; CRFR2-BP ag: 0

What do the screens show for `O=C(NCCCCCCNC(=O)N1CCCCCC1)N1CCCCCC1`?
VIM-2 inhibitor: -2; CRFBP-R2 block: 76*; IMP-1 inhibitor: -2; TRPN1 ag: -2; TRPML3 ag: 1; CRFR2-BP ag: -3

Results for Cc1cc(=O)oc2cc(OC(C)C(=O)NCCCN3CCCC3=O)c(Cl)cc12 (stereo not drawn) ?
VIM-2 inhibitor: -3; CRFBP-R2 block: -2; IMP-1 inhibitor: -4; CRFR2-BP ag: 1

Results for Nc1nc(-c2ccc3c(c2)CCCC3)c(CC(=O)O)s1 ?
VIM-2 inhibitor: 3; CRFBP-R2 block: 2; IMP-1 inhibitor: 1; CRFR2-BP ag: -1

What do the screens show for `CCCCCCC(=O)Nc1nc(C)c(-c2csc(Nc3cc(Cl)ccc3C)n2)s1`?
VIM-2 inhibitor: -3; CRFBP-R2 block: -23; IMP-1 inhibitor: 19*; TRPN1 ag: 0; TRPML3 ag: 1; CRFR2-BP ag: -1

Results for COc1ccc2c(c1)-c1nc(/N=C/c3c(O)ccc4ccccc34)sc1CC2 ?
VIM-2 inhibitor: 3; CRFBP-R2 block: 10; IMP-1 inhibitor: 1; TRPN1 ag: -1; TRPML3 ag: 0; CRFR2-BP ag: -2

What do the screens show for `O=c1c(Sc2ccccc2)c(C(F)(F)F)[nH]n1-c1ccccc1`?
VIM-2 inhibitor: 0; CRFBP-R2 block: 81*; IMP-1 inhibitor: 0; TRPN1 ag: 1; TRPML3 ag: 2; CRFR2-BP ag: 4

Results for Cc1ccc(S(=O)(=O)N(C)C)cc1NC(=O)C(C)OC(=O)c1cc[n+]([O-])cc1 (stereo not drawn) ?
CRFBP-R2 block: 7; CRFR2-BP ag: -1

How did COc1ccc(CCNC(=O)c2nc3ncccn3n2)cc1OC do in these assays?
VIM-2 inhibitor: -2; CRFBP-R2 block: 1; IMP-1 inhibitor: -4; TRPN1 ag: 1; TRPML3 ag: 0; CRFR2-BP ag: 0

Results for Cc1ccc(-c2csc3ncnc(-n4cnc5ccccc54)c23)cc1 ?
VIM-2 inhibitor: -1; CRFBP-R2 block: 7; IMP-1 inhibitor: -2; TRPN1 ag: -2; TRPML3 ag: 0; CRFR2-BP ag: -1

What do the screens show for `Cc1ccc(C(=O)N(C)CC(=O)Nc2cccc(C)c2C)o1`?
VIM-2 inhibitor: 2; CRFBP-R2 block: -4; IMP-1 inhibitor: -2; CRFR2-BP ag: 2

How did Cc1noc(C)c1CSc1nc2sc(C)c(C)c2c(=O)n1-c1ccccc1 do in these assays?
VIM-2 inhibitor: -2; CRFBP-R2 block: 29; IMP-1 inhibitor: -1; TRPN1 ag: -1; TRPML3 ag: 1; CRFR2-BP ag: 3

What do the screens show for `O=C(CCCN1C(=O)/C(=C/c2ccccc2)SC1=S)NCCCn1ccnc1`?
VIM-2 inhibitor: 0; CRFBP-R2 block: -16; IMP-1 inhibitor: -1; CRFR2-BP ag: 0

How did Nn1c(SCC(=O)Nc2ccc3c(c2)OCCO3)nncc1=O do in these assays?
VIM-2 inhibitor: -2; CRFBP-R2 block: -1; IMP-1 inhibitor: 1; CRFR2-BP ag: 0

Results for COc1ccc2nc(N3CCC(O)CC3)c(C#N)cc2c1 ?
VIM-2 inhibitor: -2; CRFBP-R2 block: 7; IMP-1 inhibitor: -1; TRPN1 ag: 2; TRPML3 ag: 0; CRFR2-BP ag: 52*

What do the screens show for `COc1cc(OC)cc(N(C(=O)CNC(=O)c2cccs2)C(C(=O)NCC2CCCO2)c2ccc(OC)c(OC)c2)c1` (stereo not drawn)?
VIM-2 inhibitor: 1; CRFBP-R2 block: -68; IMP-1 inhibitor: -2; TRPN1 ag: 0; TRPML3 ag: 1; CRFR2-BP ag: 53*

Results for O=C(NC12CC3CC(CC(C3)C1)C2)c1cc(F)c(F)c(F)c1F ?
VIM-2 inhibitor: 1; CRFBP-R2 block: -30; IMP-1 inhibitor: 0; CRFR2-BP ag: -3

How did COC(=O)c1sccc1NC(=O)C1CC2CCC1C2 (stereo not drawn) do in these assays?
VIM-2 inhibitor: -4; CRFBP-R2 block: -7; IMP-1 inhibitor: 48*; TRPN1 ag: -1; TRPML3 ag: -1; CRFR2-BP ag: 1

Results for CC(C)n1c(SCC(=O)Nc2nncs2)nnc1-c1ccco1 ?
VIM-2 inhibitor: -5; CRFBP-R2 block: 13; IMP-1 inhibitor: -6; CRFR2-BP ag: 0

Results for COc1cc(C(=O)NCc2ccc(S(N)(=O)=O)cc2)ccc1OCC(=O)N1CCOCC1 ?
CRFBP-R2 block: -2; CRFR2-BP ag: 0

How did NCCNC(=O)Cn1c(=O)c2c3c(sc2n(Cc2ccccc2)c1=O)CCCC3 do in these assays?
VIM-2 inhibitor: 8.2*; CRFBP-R2 block: -18; IMP-1 inhibitor: -1; CRFR2-BP ag: 1

How did COc1ccccc1-n1cnnc1SCC(=O)NCc1cccs1 do in these assays?
VIM-2 inhibitor: -1; CRFBP-R2 block: 82*; IMP-1 inhibitor: -1; TRPN1 ag: 0; TRPML3 ag: 1; CRFR2-BP ag: 1

How did CCN1/C(=C2\SC(=S)N(Cc3ccccc3)C2=O)Sc2ccccc21 do in these assays?
VIM-2 inhibitor: -2; CRFBP-R2 block: -67; IMP-1 inhibitor: -2; TRPN1 ag: 2; TRPML3 ag: 1; CRFR2-BP ag: 51*
